From ChEMBL document CHEMBL4308838, “Subtle Modifications to the Indole-2-carboxamide Motif of the Negative Allosteric Modulator N-(( trans)-4-(2-(7-Cyano-3,4-dihydroisoquinolin-2(1 H)-yl)ethyl)cyclohexyl)-1 H-indole-2-carboxamide (SB269652) Yield Dramatic Changes in Pharmacological Activity at the Dopamine D2 Receptor” (J Med Chem, 2018)

Experiments:
Format in all cases: cell-based
[1] = target: D(2) dopamine receptor (Homo sapiens) (UniProt P14416); assay: Negative allosteric modulation of human D2LR expressed in Flp-In-CHO cells assessed as inhibition of dopamine-indued ERK1/2 phosphorylation preincubated for 30 mins followed by dopamine addition and measured after 5 mins by AlphaScreen assay
Chain of D(2) dopamine receptor (Homo sapiens) (P14416 whole entry, canonical isoform): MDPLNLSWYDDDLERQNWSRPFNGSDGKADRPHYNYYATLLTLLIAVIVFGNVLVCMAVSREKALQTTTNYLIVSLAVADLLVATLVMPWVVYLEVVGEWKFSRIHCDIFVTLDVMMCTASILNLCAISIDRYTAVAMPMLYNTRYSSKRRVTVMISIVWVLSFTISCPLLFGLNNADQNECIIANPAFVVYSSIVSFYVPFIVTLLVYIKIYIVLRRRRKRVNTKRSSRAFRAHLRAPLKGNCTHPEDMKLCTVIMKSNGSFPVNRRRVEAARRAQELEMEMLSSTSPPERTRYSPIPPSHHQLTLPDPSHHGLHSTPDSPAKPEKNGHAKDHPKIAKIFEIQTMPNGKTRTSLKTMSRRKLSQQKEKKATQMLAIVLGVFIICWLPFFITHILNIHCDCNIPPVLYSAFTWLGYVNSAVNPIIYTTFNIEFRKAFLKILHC
In short: (§1)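 pERK1/2 signalling through the long D2 isoform (D2LR) expressed in FlpIn CHO cells. Test ligands were measured against increasing dopamine concentrations. Curves were fitted with an operational model of allosterism (functional affinity KB, cooperativity α, efficacy modulation β, net αβ) and with a Gaddum-Schild model (KB, Schild slope). The better fit was chosen by F-test. Mean ± SEM of three experiments run in duplicate.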

[2] = target: D(2) dopamine receptor (Homo sapiens) (UniProt P14416); assay: Negative allosteric modulation of human D2LR expressed in Flp-In-CHO cells assessed as inhibition of dopamine-indued ERK1/2 phosphorylation by measuring negative co-operativity factor preincubated for 30 mins followed by dopamine addition and measured after 5 mins by AlphaScreen assay; in short: as §1
[3] = target: D(2) dopamine receptor (Homo sapiens) (UniProt P14416); assay: Negative allosteric modulation of human D2LR expressed in Flp-In-CHO cells assessed as inhibition of dopamine-indued ERK1/2 phosphorylation preincubated for 30 mins followed by dopamine addition and measured after 5 mins by AlphaScreen assay relative to control; in short: as §1
[4] = target: D(2) dopamine receptor (Homo sapiens) (UniProt P14416); assay: Negative allosteric modulation of human D2LR expressed in Flp-In-CHO cells assessed as inhibition of dopamine-indued ERK1/2 phosphorylation by measuring co-operativity factor preincubated for 30 mins followed by dopamine addition and measured after 5 mins by AlphaScreen assay; in short: as §1
[5] = target: D(2) dopamine receptor (Homo sapiens) (UniProt P14416); assay: (§2) Negative allosteric modulation of human D2LR expressed in Flp-In-CHO cells assessed as inhibition of dopamine-indued ERK1/2 phosphorylation by measuring effect on dopamine efficacy preincubated for 30 mins followed by dopamine addition and measured after 5 mins by AlphaScreen assay; in short: as §1
[6] = target: D(2) dopamine receptor (Homo sapiens) (UniProt P14416); assay: Negative allosteric modulation of human D2LR expressed in Flp-In-CHO cells assessed as inhibition of dopamine-indued ERK1/2 phosphorylation by measuring co-operativity factor preincubated for 30 mins followed by dopamine addition and measured after 5 mins by AlphaScreen assay relative to control; in short: as §1
[7] = target: D(2) dopamine receptor (Homo sapiens) (UniProt P14416); assay: as §2, with “assay relative to control” for “assay”; in short: as §1

Row | SMILES | Kb [1] [nM] | pKb [1] | Activity [2] | log(activity) [2] | fold change (FC) [3] | Activity [4] | log(activity) [4] | Activity [5] | log(activity) [5] | fold change (FC) [6] | fold change (FC) [7]
1 | N#Cc1ccc2c(c1)CN(CC[C@H]1CC[C@H](NC(=O)c3cnc4ccccn34)CC1)CC2 | 24 | 7.62 | 0.0048 | -2.31 | 210 |  |  |  |  |  | 
2 | N#Cc1ccc2c(c1)CN(CC[C@H]1CC[C@H](NC(=O)c3cc4sccc4[nH]3)CC1)CC2 | 87 | 7.06 |  |  |  |  |  |  |  |  | 
3 | COc1ccc2cc(C(=O)N[C@H]3CC[C@H](CCN4CCc5ccc(C#N)cc5C4)CC3)[nH]c2c1 | 25 | 7.6 |  |  |  |  |  |  |  |  | 
4 | COc1ccc2[nH]c(C(=O)N[C@H]3CC[C@H](CCN4CCc5ccc(C#N)cc5C4)CC3)cc2c1 | 2 | 8.7 |  |  |  |  |  |  |  |  | 
5 | N#Cc1ccc2c(c1)CN(CC[C@H]1CC[C@H](NC(=O)c3cc4cccnc4[nH]3)CC1)CC2 |  | 7.63 | 0.038 | -1.42 | 26 |  |  |  |  |  | 
6 | N#Cc1ccc2c(c1)CN(CC[C@H]1CC[C@H](NC(=O)c3cc4cc(F)ccc4[nH]3)CC1)CC2 | 6.8 | 8.17 | 0.016 | -1.8 | 63 |  |  |  |  |  | 
7 | N#Cc1ccc2c(c1)CN(CC[C@H]1CC[C@H](NC(=O)c3cc4cccc(F)c4[nH]3)CC1)CC2 | 4.5 | 8.35 | 0.016 | -1.79 | 62 |  |  |  |  |  | 
8 | N#Cc1ccc2c(c1)CN(CC[C@H]1CC[C@H](NC(=O)c3cnn4ccccc34)CC1)CC2 | 40 | 7.39 |  |  |  |  |  |  |  |  | 
9 | N#Cc1ccc2c(c1)CN(CC[C@H]1CC[C@H](NC(=O)c3cc4ccccn4n3)CC1)CC2 | 165 | 6.78 | 0.03 | -1.52 | 33 |  |  |  |  |  | 
10 | N#Cc1ccc2c(c1)CN(CC[C@H]1CC[C@H](NC(=O)c3cc4ccc(F)cc4[nH]3)CC1)CC2 | 219 | 6.66 | 0.065 | -1.19 | 15 |  |  |  |  |  | 
11 | N#Cc1ccc2c(c1)CN(CC[C@H]1CC[C@H](NC(=O)c3cc4c(F)cccc4[nH]3)CC1)CC2 | 47 | 7.33 | 0.032 | -1.5 | 32 |  |  |  |  |  | 
12 | COc1cccc2cc(C(=O)N[C@H]3CC[C@H](CCN4CCc5ccc(C#N)cc5C4)CC3)[nH]c12 | 51 | 7.29 |  |  |  |  |  |  |  |  | 
13 | COc1cccc2[nH]c(C(=O)N[C@H]3CC[C@H](CCN4CCc5ccc(C#N)cc5C4)CC3)cc12 | 617 | 6.21 | 0.3 | -0.52 | 3 |  |  |  |  |  | 

The remaining lines, values ahead:

Row | Kb [1] [nM] | pKb [1] | Activity [2] | log(activity) [2] | fold change (FC) [3] | Activity [4] | log(activity) [4] | Activity [5] | log(activity) [5] | fold change (FC) [6] | fold change (FC) [7] | SMILES
14 | 3.5 | 8.46 |  |  |  |  |  |  |  |  |  | N#Cc1ccc2c(c1)CN(CC[C@H]1CC[C@H](NC(=O)c3c[nH]c4ccncc34)CC1)CC2
15 | 34 | 7.47 | 0.032 | -1.5 | 32 |  |  |  |  |  |  | N#Cc1ccc2c(c1)CN(CC[C@H]1CC[C@H](NC(=O)c3c[nH]c4ncccc34)CC1)CC2
16 | 2.7 | 8.57 | 0.00055 | -3.26 | 1800 |  |  |  |  |  |  | N#Cc1ccc2c(c1)CN(CC[C@H]1CC[C@H](NC(=O)c3cc4ccncc4[nH]3)CC1)CC2
17 | 63 | 7.2 |  |  |  |  |  |  |  |  |  | N#Cc1ccc2c(c1)CN(CC[C@H]1CC[C@H](NC(=O)c3c[nH]c4ccccc34)CC1)CC2
18 | 10 | 8 | 0.0036 | -2.44 | 275 |  |  |  |  |  |  | N#Cc1ccc2c(c1)CN(CC[C@H]1CC[C@H](NC(=O)c3c[nH]c4cnccc34)CC1)CC2
19 | 0.148 | 9.83 |  |  |  | 0.048 | -1.32 | 0.16 | -0.8 | 21 | 6 | N#Cc1ccc2c(c1)CN(CC[C@H]1CC[C@H](NC(=O)c3c[nH]c4cccnc34)CC1)CC2
